Reference: ChEMBL document CHEMBL4680065, “Pharmacophore-based screening of diamidine small molecule inhibitors for protein arginine methyltransferases” (RSC Med Chem, 2021)
Calls of active or inactive are those of the source. No cut-off for these calls is given here.

Columns and labels:
[1] = target: PRMT5/MEP50 complex (Homo sapiens) (UniProt O14744+Q9BQA1); assay: Inhibition of PRMT5/MEP50 (unknown origin) assessed as residual activity at 10 uM using biotin-labeled histone H4-20 peptide as substrate incubated for 8 mins in presence of [3H]-SAM cofactor by scintillation proximity assay relative to control; format: protein-complex assay
Summary of the method: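 Single-point profiling used 10 μM inhibitor added to the enzyme, [3H]-SAM and substrate mixture. Methylated substrate was quantified by scintillation proximity assay. Reactions were held at initial rate, with yield under 10% and substrate near Km. Enzyme, [3H]-SAM and substrate final levels are given in the supplement.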

[2] = target: T1, Protein arginine N-methyltransferase 1 (Homo sapiens, UniProt Q99873); assay: Inhibition of recombinant human His-tagged PRMT1 expressed in Escherichia coli BL21 (DE3) using biotin-labeled histone H4-20 as substrate incubated for 8 mins in presence of [3H]-SAM cofactor by scintillation proximity assay
Target sequence in this assay (Q99873 whole entry): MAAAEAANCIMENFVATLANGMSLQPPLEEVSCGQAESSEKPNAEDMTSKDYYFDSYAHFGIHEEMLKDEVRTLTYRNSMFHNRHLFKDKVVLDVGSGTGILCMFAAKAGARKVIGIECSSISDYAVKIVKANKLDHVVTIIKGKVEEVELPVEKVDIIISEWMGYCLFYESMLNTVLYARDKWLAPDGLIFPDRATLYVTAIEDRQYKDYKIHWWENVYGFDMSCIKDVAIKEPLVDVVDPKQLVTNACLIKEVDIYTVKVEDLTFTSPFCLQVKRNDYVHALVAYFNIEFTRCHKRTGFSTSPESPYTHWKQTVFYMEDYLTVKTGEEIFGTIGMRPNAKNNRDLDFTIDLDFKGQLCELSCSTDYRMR

[3] = target: T2, Protein arginine N-methyltransferase 7 (Homo sapiens, UniProt Q9NVM4); assay: Inhibition of recombinant GST-tagged PRMT7 (unknown origin) expressed in Escherichia coli using biotin-labeled SMD1 as substrate incubated for 120 mins in presence of [3H]-SAM cofactor by scintillation proximity assay
T2 sequence (Q9NVM4 whole entry): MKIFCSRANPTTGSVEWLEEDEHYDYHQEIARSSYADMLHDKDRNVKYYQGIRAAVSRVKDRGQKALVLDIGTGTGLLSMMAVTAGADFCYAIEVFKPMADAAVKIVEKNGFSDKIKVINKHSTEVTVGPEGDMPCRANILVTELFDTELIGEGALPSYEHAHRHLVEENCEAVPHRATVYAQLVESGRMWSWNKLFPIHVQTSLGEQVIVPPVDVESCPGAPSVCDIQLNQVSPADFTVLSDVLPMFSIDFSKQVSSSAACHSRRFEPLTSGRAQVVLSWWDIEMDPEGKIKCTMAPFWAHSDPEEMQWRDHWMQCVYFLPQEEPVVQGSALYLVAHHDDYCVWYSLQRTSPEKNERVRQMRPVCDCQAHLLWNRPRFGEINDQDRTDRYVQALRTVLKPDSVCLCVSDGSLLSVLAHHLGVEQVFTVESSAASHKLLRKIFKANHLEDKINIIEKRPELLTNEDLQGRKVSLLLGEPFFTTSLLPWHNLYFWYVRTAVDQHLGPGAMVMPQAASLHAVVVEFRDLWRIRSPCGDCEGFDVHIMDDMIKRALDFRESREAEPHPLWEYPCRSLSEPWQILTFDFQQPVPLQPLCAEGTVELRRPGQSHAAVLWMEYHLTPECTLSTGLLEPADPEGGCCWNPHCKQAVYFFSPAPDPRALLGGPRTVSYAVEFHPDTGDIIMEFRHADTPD
Summary of the method: (§1)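 The inhibitor was serially diluted and added to the enzyme, [3H]-SAM and substrate mixture, and methylated substrate was quantified by scintillation proximity assay. Reactions were held at initial rate, with yield under 10% and substrate near Km. PRMT3, PRMT8 and G9a were His-tagged human proteins, and PRMT7 was GST-tagged, all expressed in E. coli and affinity-purified.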

[4] = target: Protein arginine N-methyltransferase 6 (Homo sapiens, UniProt Q96LA8); assay: Inhibition of PRMT6 (unknown origin) using biotin-labeled SMD1 as substrate incubated for 30 mins in presence of [3H]-SAM cofactor by scintillation proximity assay
HEL = assay: Antiproliferative activity against human HEL cells assessed as inhibition of cell growth measured after 72 hrs by CellTiter-Glo assay; format: functional, cell-based
Summary of the method: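 Cells were cultured with the test agent, serially diluted, for 72 h. The control received the same amount of DMSO. Cell viability was then measured, and IC50 values were taken from sensitivity curves.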

[5] = target: T1, Protein arginine N-methyltransferase 1; assay: Non-competitive inhibition of recombinant His-tagged PRMT1 (unknown origin) expressed in Escherichia coli BL21 (DE3) using varying levels of [3H]-SAM as cofactor
Summary of the method: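 His-tagged human PRMT1 was expressed in E. coli BL21(DE3) and Ni-affinity purified. IC50 was measured by SPA at varied SAM or biotinylated H4 peptide (0.3125–4.5 μM), with the other component fixed near its Km (0.5 μM); n = 2.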
Target sequence in this assay (Q99873 whole entry, looked up): as the sequence (Q99873 whole entry) above

[6] = target: Protein arginine N-methyltransferase 8 (Homo sapiens, UniProt Q9NR22); assay: Inhibition of recombinant His-tagged human PRMT8 expressed in Escherichia coli BL21 (DE3) using biotin-labeled histone H4-20 peptide as substrate incubated for 8 mins in presence of [3H]-SAM cofactor by scintillation proximity assay; summary of the method: as §1
Protein arginine N-methyltransferase 8, sequence (Q9NR22 whole entry): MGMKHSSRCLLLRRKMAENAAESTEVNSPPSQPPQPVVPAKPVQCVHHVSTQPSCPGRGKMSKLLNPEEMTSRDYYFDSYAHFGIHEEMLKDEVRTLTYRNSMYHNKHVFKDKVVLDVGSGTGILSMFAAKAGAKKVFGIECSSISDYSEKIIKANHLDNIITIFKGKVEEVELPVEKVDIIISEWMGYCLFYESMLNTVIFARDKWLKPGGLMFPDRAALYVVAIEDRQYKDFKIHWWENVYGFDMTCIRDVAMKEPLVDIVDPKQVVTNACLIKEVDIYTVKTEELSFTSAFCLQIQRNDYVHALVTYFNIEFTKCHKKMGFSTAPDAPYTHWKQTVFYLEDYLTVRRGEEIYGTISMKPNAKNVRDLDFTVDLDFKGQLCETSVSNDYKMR

Protein arginine N-methyltransferase 6, sequence (Q96LA8 whole entry): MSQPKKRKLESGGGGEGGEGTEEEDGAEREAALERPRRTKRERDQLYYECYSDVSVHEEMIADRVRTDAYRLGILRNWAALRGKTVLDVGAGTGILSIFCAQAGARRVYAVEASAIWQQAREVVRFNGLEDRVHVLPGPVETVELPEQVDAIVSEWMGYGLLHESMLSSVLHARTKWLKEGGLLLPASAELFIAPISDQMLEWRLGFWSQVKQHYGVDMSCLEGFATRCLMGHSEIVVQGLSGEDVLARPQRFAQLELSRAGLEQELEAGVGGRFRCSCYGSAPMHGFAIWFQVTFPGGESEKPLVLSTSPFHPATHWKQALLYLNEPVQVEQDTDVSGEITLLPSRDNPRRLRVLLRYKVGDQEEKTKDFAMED

N=C(N)c1ccc(Nc2ccc(-c3cc4ccc(C(=N)N)cc4[nH]3)cc2)cc1
Activity [1]: 35.1%
IC50 [2]: 2.6 µM
IC50 [3]: 23.6 µM
IC50 [4]: 2.8 µM
IC50 (HEL): 2.27 µM
inhibition [5]: Active
IC50 [6]: 8.2 µM
